The values that follow come from ChEMBL document CHEMBL1132381, “Pyrrolidine-3-carboxylic acids as endothelin antagonists. 4. Side chain conformational restriction leads to ET(B) selectivity” (J Med Chem, 1999).

The target in data set [1] is Endothelin receptor, ET-A/ET-B (Homo sapiens) (UniProt P24530+P25101). The data set can be described thus: Ratio of binding affinity towards hETA to hETB. The format is protein assay. In outline:
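Ratio of IC50 values from two CHO membrane binding assays. Both run 3 h at 25 °C over 11 concentrations, 10^-10 to 10^-5 M, in duplicate, with at least 2 determinations each.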

The target of a further data set is T1, Endothelin-1 receptor (Homo sapiens, UniProt P25101).
T1 sequence (P25101 whole entry): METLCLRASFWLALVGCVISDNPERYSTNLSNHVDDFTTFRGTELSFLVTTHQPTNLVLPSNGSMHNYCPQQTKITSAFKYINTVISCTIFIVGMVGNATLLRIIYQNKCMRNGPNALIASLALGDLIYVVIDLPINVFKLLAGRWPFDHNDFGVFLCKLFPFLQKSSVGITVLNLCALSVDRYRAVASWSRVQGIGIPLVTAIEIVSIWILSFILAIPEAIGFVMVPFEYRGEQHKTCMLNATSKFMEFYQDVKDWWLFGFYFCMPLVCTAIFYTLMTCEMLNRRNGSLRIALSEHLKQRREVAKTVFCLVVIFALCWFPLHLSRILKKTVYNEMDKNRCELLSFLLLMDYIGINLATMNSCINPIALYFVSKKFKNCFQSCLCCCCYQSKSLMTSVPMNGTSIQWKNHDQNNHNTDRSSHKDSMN
The data set can be described thus: Binding affinity towards human Endothelin A receptor (hET -A).

Data set [2] deals with T2, Endothelin receptor type B (Homo sapiens, UniProt P24530).
T2 sequence (P24530 whole entry): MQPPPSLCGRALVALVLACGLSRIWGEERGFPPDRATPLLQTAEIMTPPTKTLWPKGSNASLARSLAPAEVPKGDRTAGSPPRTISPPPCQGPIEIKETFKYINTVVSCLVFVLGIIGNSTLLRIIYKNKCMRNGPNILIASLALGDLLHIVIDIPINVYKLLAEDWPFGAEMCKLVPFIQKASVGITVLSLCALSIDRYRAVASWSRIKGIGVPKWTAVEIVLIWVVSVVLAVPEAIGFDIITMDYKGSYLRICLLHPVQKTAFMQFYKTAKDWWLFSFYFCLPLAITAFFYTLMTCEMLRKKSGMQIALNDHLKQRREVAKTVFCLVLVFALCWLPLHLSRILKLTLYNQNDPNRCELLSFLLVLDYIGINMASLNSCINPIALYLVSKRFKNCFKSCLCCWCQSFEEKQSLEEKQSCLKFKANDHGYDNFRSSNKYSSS
Description: Binding affinity towards human Endothelin B receptor (hET -B).

Data set [3] in a line: Compound was evaluated for area under curve when administered through oral route to rat. The conditions noted are these: in vivo.
Data set [4] in a line: Compound was evaluated for the biological half-life when administered through intravenous route. The format is ADME, organism-based. The settings on record: in vivo.

Consider `CCCc1cccc(CC)c1NC(=O)CN1C[C@H](c2ccc3c(c2)OCO3)[C@@H](C(=O)O)[C@@H]1c1ccc(OC)cc1`, for which, in data set [1], the Ratio was 0.2. Further, the 50% inhibitory concentration (IC50) (commonly the concentration that inhibits the measured activity by half) at Endothelin-1 receptor was found to be 15 nM; in data set [2], 82 nM.

As to `CCOc1ccc([C@H]2[C@H](C(=O)O)[C@@H](c3ccc4c(c3)OCO4)CN2CC(=O)Nc2c(CC)cccc2CC)cc1` (stereo in doubt; 31) [listing 1 of 2 here], the IC50 at Endothelin-1 receptor was 910 nM; in data set [2], 3.6 nM.

As for `CCc1cccc(OC)c1NC(=O)CN1C[C@H](c2ccc3c(c2)OCO3)[C@@H](C(=O)O)[C@@H]1c1ccc(OC)cc1`, in data set [1], the Ratio was determined as 34. Besides, the results for the IC50 (at Endothelin-1 receptor; in data set [2]) were 200 nM and 5.8 nM, respectively.

On to `CCc1cccc(CC)c1NC(=O)CN1C[C@H](c2ccc3c(c2)OCO3)[C@@H](C(=O)O)[C@@H]1c1ccc(CCOC)cc1`, for which, in data set [1], the Ratio was 3000. In addition, the results for the IC50 (at Endothelin-1 receptor; in data set [2]) were 11000 nM and 3.8 nM, respectively.

With `CCc1cccc(CC)c1NC(=O)CN1C[C@H](c2ccc3c(c2)OCO3)[C@@H](C(=O)O)[C@@H]1c1ccc(OCCOC)cc1` (stereo in doubt; 34) [listing 1 of 2 here], the values for the half-maximal inhibitory concentration (IC50) (on Endothelin-1 receptor; in data set [2]) were 4200 nM and 1.1 nM, respectively.

Regarding `CCc1cccc(CC)c1N(C)C(=O)CN1C[C@H](c2ccc3c(c2)OCO3)[C@@H](C(=O)O)[C@@H]1c1ccc(OC)cc1`, in data set [1], the Ratio stood at 0.3. Further, the values for the IC50 (at Endothelin-1 receptor; in data set [2]) were 190 nM and 600 nM, respectively.

Turning to `CCc1cccc(CC)c1NC(=O)CN1C[C@H](c2ccc3c(c2)OCO3)[C@@H](C(=O)O)[C@@H]1c1ccc(OCCOC)cc1` (stereo in doubt; 39), the AUC (usually concentration integrated over time) in data set [3] stood at 650 ng·h/mL. The half-life (commonly how long it takes for the measured level to halve) in data set [4] was 2.6 h. Moreover, the values for the IC50 (at Endothelin-1 receptor; in data set [2]) were 3700 nM and 0.85 nM, respectively.

Consider `CCc1cccc(CC)c1NC(=O)CN1C[C@H](c2ccc3c(c2)OCO3)[C@@H](C(=O)O)[C@@H]1c1ccc(OC)cc1` (stereo in doubt; 19) [listing 1 of 2 here], for which the IC50 on Endothelin-1 receptor came to 45 nM; in data set [2], 1.4 nM.

`COc1ccc([C@H]2[C@H](C(=O)O)[C@@H](c3ccc4c(c3)OCO4)CN2CC(=O)Nc2c(Br)cccc2Br)cc1`: in data set [1], the Ratio turned out to be 6. For the same compound, the half-inhibitory concentration (IC50) at Endothelin-1 receptor worked out at 61 nM; in data set [2], 10 nM.

`CCc1cccc(C)c1NC(=O)CN1C[C@H](c2ccc3c(c2)OCO3)[C@@H](C(=O)O)[C@@H]1c1ccc(OC)cc1`: the Ratio in data set [1] worked out at 4. Also, the results for the IC50 (on Endothelin-1 receptor; in data set [2]) were 15 nM and 4 nM, respectively.

For the compound `CCc1cc(F)cc(CC)c1NC(=O)CN1C[C@H](c2ccc3c(c2)OCO3)[C@@H](C(=O)O)[C@@H]1c1ccc(OC)cc1`, the Ratio in data set [1] stood at 24. In addition, the IC50 turned out to be 22 nM at Endothelin-1 receptor and 0.8 nM in data set [2].

In the case of `COc1ccc([C@H]2[C@H](C(=O)O)[C@@H](c3ccc4c(c3)OCO4)CN2CC(=O)Nc2ccc(C)c(C)c2)cc1`, in data set [1], the Ratio worked out at 0.06. In addition, the results for the concentration for half-maximal inhibition (IC50) (on Endothelin-1 receptor; in data set [2]) were 50 nM and 830 nM, respectively.

As for `CCc1cccc(CC)c1NC(=O)CN1C[C@H](c2ccc3c(c2)OCO3)[C@@H](C(=O)O)[C@@H]1c1ccc(OC(C)C)cc1`, the Ratio in data set [1] was 220. The values for the IC50 (on Endothelin-1 receptor; in data set [2]) were 1500 nM and 6.9 nM, respectively.

Consider `CCc1cccc(CC)c1NC(=O)CN1C[C@H](c2ccc3c(c2)OCO3)[C@@H](C(=O)O)[C@@H]1c1ccc(OCCOC)cc1` (stereo in doubt; 34) [listing 2 of 2 here], for which the Ratio in data set [1] is 4000.

Take `COc1ccc([C@H]2[C@H](C(=O)O)[C@@H](c3ccc4c(c3)OCO4)CN2CC(=O)Nc2cccc(C)c2C)cc1`: the Ratio in data set [1] stood at 0.2. Also, the results for the IC50 (on Endothelin-1 receptor; in data set [2]) were 16 nM and 81 nM, respectively.

As for `CCc1cc(CC)c(NC(=O)CN2C[C@H](c3ccc4c(c3)OCO4)[C@@H](C(=O)O)[C@@H]2c2ccc(OC)cc2)c(CC)c1`, the Ratio in data set [1] worked out at 7. The 50% inhibitory concentration (IC50) on Endothelin-1 receptor came to 10 nM; in data set [2] it was 1.5 nM.

In the case of `CCCOc1ccc([C@H]2[C@H](C(=O)O)[C@@H](c3ccc4c(c3)OCO4)CN2CC(=O)Nc2c(CC)cccc2CC)cc1` (stereo in doubt; 38), in data set [1], the Ratio turned out to be 1300.

With `COc1ccc([C@H]2[C@H](C(=O)O)[C@@H](c3ccc4c(c3)OCO4)CN2CC(=O)Nc2c(OC)cccc2OC)cc1`, the Ratio in data set [1] is 0.3. For the same compound, the IC50 on Endothelin-1 receptor came to 16 nM; in data set [2] it was 57 nM.

Take `COc1ccc([C@H]2[C@H](C(=O)O)[C@@H](c3ccc4c(c3)OCO4)CN2CC(=O)Nc2cc(C)cc(C)c2)cc1`: the Ratio in data set [1] turned out to be 0.06. Also, the concentration for half-maximal inhibition (IC50) at Endothelin-1 receptor was 160 nM; in data set [2], 2700 nM.

In the case of `CCCc1cccc(CCC)c1NC(=O)CN1C[C@H](c2ccc3c(c2)OCO3)[C@@H](C(=O)O)[C@@H]1c1ccc(OC)cc1`, the Ratio in data set [1] was 0.03. Further, the IC50 was found to be 12 nM at Endothelin-1 receptor and 460 nM in data set [2].

On to `CCOc1ccc([C@H]2[C@H](C(=O)O)[C@@H](c3ccc4c(c3)OCO4)CN2CC(=O)Nc2c(CC)cccc2CC)cc1` (stereo in doubt; 31) [listing 2 of 2 here], for which the Ratio in data set [1] worked out at 250.

As to `COc1ccc([C@H]2[C@H](C(=O)O)[C@@H](c3ccc4c(c3)OCO4)CN2CC(=O)Nc2ccc(C)cc2C)cc1`, the Ratio in data set [1] came to 0.3. For the same compound, the half-inhibitory concentration (IC50) stood at 25 nM on Endothelin-1 receptor and 74 nM in data set [2].

For `CCc1cccc(CC)c1NC(=O)CN1C[C@H](c2ccc3c(c2)OCO3)[C@@H](C(=O)O)[C@@H]1c1ccc(OC)cc1` (stereo in doubt; 36), the Ratio in data set [1] was determined as 330.

As to `CCc1cccc(CC)c1NC(=O)CN1C[C@H](c2ccc3c(c2)OCO3)[C@@H](C(=O)O)[C@@H]1c1ccc(OC)cc1` (stereo in doubt; 19) [listing 2 of 2 here], the Ratio in data set [1] is 32.

In the case of `COc1ccc([C@H]2[C@H](C(=O)O)[C@@H](c3ccc4c(c3)OCO4)CN2CC(=O)Nc2c(C)cccc2C(C)C)cc1`, the Ratio in data set [1] was found to be 5. Besides, the IC50 on Endothelin-1 receptor was found to be 100 nM; in data set [2], 20 nM.

For the compound `CCCOc1ccc([C@H]2[C@H](C(=O)O)[C@@H](c3ccc4c(c3)OCO4)CN2CC(=O)Nc2c(CC)cccc2CC)cc1` (stereo in doubt; 32) [A-192621], the half-maximal inhibitory concentration (IC50) was 9900 nM at Endothelin-1 receptor and 12 nM in data set [2].

Take `CCCOc1ccc([C@H]2[C@H](C(=O)O)[C@@H](c3ccc4c(c3)OCO4)CN2CC(=O)Nc2c(CC)cccc2CC)cc1` (stereo in doubt; 32): in data set [1], the Ratio was determined as 820.

For the compound `CCOc1ccc([C@H]2[C@H](C(=O)O)[C@@H](c3ccc4c(c3)OCO4)CN2CC(=O)Nc2c(CC)cccc2CC)cc1` (stereo in doubt; 37), in data set [1], the Ratio worked out at 280.

`COc1ccc([C@H]2[C@H](C(=O)O)[C@@H](c3ccc4c(c3)OCO4)CN2CC(=O)Nc2c(C)cccc2C)cc1`: the Ratio in data set [1] amounted to 2. In addition, the half-maximal inhibitory concentration (IC50) on Endothelin-1 receptor stood at 33 nM; in data set [2] it was 16 nM.

With `COc1ccc([C@H]2[C@H](C(=O)O)[C@@H](c3ccc4c(c3)OCO4)CN2CC(=O)Nc2c(C(C)C)cccc2C(C)C)cc1`, in data set [1], the Ratio amounted to 35. In addition, the figures for the IC50 (at Endothelin-1 receptor; in data set [2]) were 920 nM and 26 nM, respectively.

For `COc1ccc([C@H]2[C@H](C(=O)O)[C@@H](c3ccc4c(c3)OCO4)CN2CC(=O)Nc2cc(C)ccc2C)cc1`, the Ratio in data set [1] worked out at 0.4. Moreover, the half-maximal inhibitory concentration (IC50) was found to be 33 nM at Endothelin-1 receptor and 82 nM in data set [2].

`CCc1cc(C(=O)O)cc(CC)c1NC(=O)CN1C[C@H](c2ccc3c(c2)OCO3)[C@@H](C(=O)O)[C@@H]1c1ccc(OC)cc1`: the Ratio in data set [1] was 19. Further, the half-inhibitory concentration (IC50) at Endothelin-1 receptor is 840 nM; in data set [2], 44 nM.
